Calls of active or inactive are those of the source.
Legend:
THP-1 [1] = experiment: Antagonist activity at NOD in human THP-1 cells assessed as increase in IL-8 secretion at 20 uM; format: cell-based
Method in brief: (§1)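 THP-1 cells at 10^6 cells/mL in RPMI 1640 with 10% heat-inactivated FCS, passages 3–12, exposed to 20 µM compound alone (no NOD agonist). IL-8 and TNF-α in cell-free supernatants measured by sandwich ELISA, reported in pg/mL. Detection limits were 15.6 pg/mL for IL-8 and 4 pg/mL for TNF-α. DMSO vehicle control, not above 0.2% final.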

[2] = target: T1, Nucleotide-binding oligomerization domain-containing protein 1 (Homo sapiens, UniProt Q9Y239); experiment: Antagonist activity at human NOD1 expressed in HEK293 cells assessed as reduction in C12-iE-DAP-induced NF-kappaB activation preincubated for 1 hr followed by C12-iE-DAP stimulation and measured after 18 hrs by SEAP reporter gene based spectrophotometric analysis; format: cell-based
T1 sequence (Q9Y239 whole entry): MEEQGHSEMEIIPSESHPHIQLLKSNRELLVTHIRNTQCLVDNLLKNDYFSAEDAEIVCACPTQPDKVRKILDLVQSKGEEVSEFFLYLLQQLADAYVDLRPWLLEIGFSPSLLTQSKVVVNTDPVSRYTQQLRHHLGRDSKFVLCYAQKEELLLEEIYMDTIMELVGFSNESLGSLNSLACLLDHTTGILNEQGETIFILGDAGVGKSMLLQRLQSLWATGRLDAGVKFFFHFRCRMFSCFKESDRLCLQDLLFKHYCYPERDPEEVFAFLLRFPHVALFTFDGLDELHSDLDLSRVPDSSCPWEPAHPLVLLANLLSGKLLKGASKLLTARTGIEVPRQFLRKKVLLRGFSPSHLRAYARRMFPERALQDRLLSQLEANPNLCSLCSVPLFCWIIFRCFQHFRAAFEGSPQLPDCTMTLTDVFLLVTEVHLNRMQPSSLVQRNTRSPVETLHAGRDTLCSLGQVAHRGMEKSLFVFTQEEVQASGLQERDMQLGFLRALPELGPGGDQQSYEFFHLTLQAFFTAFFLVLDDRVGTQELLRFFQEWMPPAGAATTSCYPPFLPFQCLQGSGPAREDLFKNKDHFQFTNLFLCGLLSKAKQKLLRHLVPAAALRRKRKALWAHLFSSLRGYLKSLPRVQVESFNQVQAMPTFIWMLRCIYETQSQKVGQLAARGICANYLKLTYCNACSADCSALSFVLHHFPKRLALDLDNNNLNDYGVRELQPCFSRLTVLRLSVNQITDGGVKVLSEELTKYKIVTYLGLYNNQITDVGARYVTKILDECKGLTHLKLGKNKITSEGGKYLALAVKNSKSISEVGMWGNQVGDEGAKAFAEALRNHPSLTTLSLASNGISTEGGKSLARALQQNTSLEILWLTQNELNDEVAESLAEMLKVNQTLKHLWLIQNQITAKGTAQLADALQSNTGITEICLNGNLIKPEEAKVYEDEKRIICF

THP-1 [3] = experiment: Antagonist activity at NOD in human THP-1 cells assessed as increase in TNF-alpha secretion at 20 uM; format: cell-based; method in brief: as §1
HEK293 [4] = experiment: Cytotoxicity against human HEK293 cells expressing human NOD1 assessed as reduction in metabolic activity at 20 uM incubated for 18 hrs by MTS assay; format: ADME, cell-based; conditions: hek293, 18 h
Method in brief: (§2)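 HEK-Blue NOD1 or NOD2 cells seeded at 1 × 10^4 cells/well in triplicate. Treated 18 h with 20 µM compound or 0.1% DMSO vehicle. Metabolic activity read by MTS (CellTiter 96 AQueous One) and expressed relative to vehicle control. Mean ± SD of three biological replicates.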

[5] = target: T2, Nucleotide-binding oligomerization domain-containing protein 2 (Homo sapiens, UniProt Q9HC29); experiment: Antagonist activity at human NOD2 expressed in HEK293 cells assessed as reduction in MDP-induced NF-kappaB activation preincubated for 1 hr followed by MDP stimulation and measured after 18 hrs by SEAP reporter gene based spectrophotometric analysis; format: cell-based; conditions: read-out: IC50
Method in brief: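 Dose–response in HEK-Blue NOD2 and NOD1 cells (5 × 10^5 cells/mL): 1 h pre-treatment with 0.3125–20 µM antagonist, then 2 µM MDP or 100 nM C12-iE-DAP respectively, 18 h incubation. SEAP absorbance read at 620 nm. IC50 fitted by non-linear regression. Duplicates, three biological replicates, DMSO ≤0.1%.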

[6] = target: T2, Nucleotide-binding oligomerization domain-containing protein 2; experiment: Antagonist activity at NOD2 in human PBMC assessed as reduction in MDP-induced IL-6 secretion at 20 uM preincubated for 1 hr followed by MDP stimulation and measured after 18 hrs by flow cytometric analysis; format: tissue-based; conditions: filed as antagonist, time 19.0 hrs
Method in brief: (§3)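 Human PBMCs from healthy donors, Ficoll density-gradient isolated, 1 × 10^6 cells in RPMI 1640 with 10% heat-inactivated FBS. Pre-treated 1 h with 20 µM compound, then 2 µM MDP. Supernatants taken at 18 h and stored at −80 °C. Cytokines quantified by flow cytometric bead array (Th1/Th2 panel) against recombinant standards, in pg/mL. Mean ± SD from two representative experiments.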

[7] = target: T2, Nucleotide-binding oligomerization domain-containing protein 2; experiment: Antagonist activity at NOD2 in human THP-1 cells assessed as reduction in MDP-induced IL-8 secretion at 20 uM preincubated for 1 hr followed by MDP stimulation and measured after 20 hrs by ELISA; format: cell-based; conditions: filed as antagonist, time 21.0 hrs
Method in brief: (§4)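 THP-1 cells at 10^6 cells/mL in 24-well cultures, passages 3–12. Pre-treated 1 h with 20 µM compound, then 10 µM MDP (NOD2) or 10 µM C12-iE-DAP (NOD1) added, 20 h at 37 °C, 5% CO2. Triplicate wells, DMSO ≤0.2% as vehicle control. Supernatant IL-8 by sandwich ELISA, detection limit 15.6 pg/mL. Mean ± SD of duplicates from three independent experiments, Dunnett test.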

[8] = target: T3, Nucleotide-binding oligomerization domain-containing protein 1 (Homo sapiens) (UniProt Q9Y239); experiment: Antagonist activity at human NOD1 expressed in HEK293 cells assessed as reduction in C12-iE-DAP-induced NF-kappaB activation at 10 uM preincubated for 1 hr followed by C12-iE-DAP stimulation and measured after 18 hrs by SEAP reporter gene based spectrophotometric analysis; format: cell-based; conditions: filed as antagonist, time 19.0 hrs
T3 sequence (whole entry): T1 sequence (Q9Y239 whole entry)
Method in brief: (§5)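 HEK-Blue NOD1 or NOD2 reporter cells (5 × 10^5 cells/mL, passages 7–12) pre-treated 1 h with 10 µM compound. Then 100 nM C12-iE-DAP (NOD1) or 2 µM MDP (NOD2) for 18 h at 37 °C, 5% CO2. Secreted SEAP read at 620 nm. DMSO ≤0.1% vehicle control. Duplicates, three biological replicates.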

[9] = target: T2, Nucleotide-binding oligomerization domain-containing protein 2; experiment: Antagonist activity at NOD2 in human PBMC assessed as reduction in MDP-induced TNF-alpha secretion at 20 uM preincubated for 1 hr followed by MDP stimulation and measured after 18 hrs by flow cytometric analysis; format: tissue-based; conditions: filed as antagonist, time 19.0 hrs; method in brief: as §3
THP-1 [10] = experiment: Cytotoxicity against human THP-1 cells assessed as […] dehydrogenase leakage at 20 uM incubated for 18 hrs; format: cell-based; conditions: thp-1, 18 h
Method in brief: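 THP-1 cells treated 18 h with compound at up to 20 µM. Lactate dehydrogenase released into cell-free supernatant measured with a colorimetric kit, results given as OD.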

HEK293 [11] = experiment: Cytotoxicity against human HEK293 cells expressing human NOD2 assessed as reduction in metabolic activity at 20 uM incubated for 18 hrs by MTS assay; format: ADME, cell-based; conditions: hek293, 18 h; method in brief: as §2
[12] = target: T2, Nucleotide-binding oligomerization domain-containing protein 2; experiment: Antagonist activity at NOD2 in human PBMC assessed as reduction in MDP-induced IL-10 secretion at 20 uM preincubated for 1 hr followed by MDP stimulation and measured after 18 hrs by flow cytometric analysis; format: tissue-based; conditions: filed as antagonist, time 19.0 hrs; method in brief: as §3
[13] = target: T2, Nucleotide-binding oligomerization domain-containing protein 2; experiment: Antagonist activity at human NOD2 expressed in HEK293 cells assessed as reduction in MDP-induced NF-kappaB activation at 10 uM preincubated for 1 hr followed by MDP stimulation and measured after 18 hrs by SEAP reporter gene based spectrophotometric analysis; format: cell-based; conditions: filed as antagonist, time 19.0 hrs; method in brief: as §5
[14] = target: T3, Nucleotide-binding oligomerization domain-containing protein 1 (Homo sapiens); experiment: Antagonist activity at NOD1 in human THP-1 cells assessed as reduction in C12-iE-DAP-induced IL-8 secretion at 20 uM preincubated for 1 hr followed by C12-iE-DAP stimulation and measured after 20 hrs by ELISA; format: cell-based; conditions: filed as antagonist, time 21.0 hrs; method in brief: as §4
THP-1 [15] = experiment: Antagonist activity at NOD1/TLR4 in human THP-1 cells assessed as reduction in C12-iE-DAP/LPS-induced TNF-alpha secretion at 20 uM preincubated for 1 hr followed by C12-iE-DAP/LPS stimulation and measured after 20 hrs by ELISA; format: cell-based; conditions: time 21.0 hrs
Method in brief: (§6)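 Synergy setting in THP-1 cells: 1 h pre-treatment with 20 µM compound, then 10 µM MDP or C12-iE-DAP plus 1 ng/mL E. coli O127:B8 LPS for 20 h. Supernatant TNF-α by sandwich ELISA, detection limit 4 pg/mL. DMSO vehicle ≤0.2%. Duplicates from three independent experiments, mean ± SD, Dunnett test against agonist+LPS-treated cells.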

THP-1 [16] = experiment: Antagonist activity at NOD2/TLR4 in human THP-1 cells assessed as reduction in MDP/LPS-induced TNF-alpha secretion at 20 uM preincubated for 1 hr followed by MDP/LPS stimulation and measured after 20 hrs by ELISA; format: cell-based; conditions: filed as antagonist, time 21.0 hrs; method in brief: as §6

T2 sequence (Q9HC29 whole entry, the tested form may be a part): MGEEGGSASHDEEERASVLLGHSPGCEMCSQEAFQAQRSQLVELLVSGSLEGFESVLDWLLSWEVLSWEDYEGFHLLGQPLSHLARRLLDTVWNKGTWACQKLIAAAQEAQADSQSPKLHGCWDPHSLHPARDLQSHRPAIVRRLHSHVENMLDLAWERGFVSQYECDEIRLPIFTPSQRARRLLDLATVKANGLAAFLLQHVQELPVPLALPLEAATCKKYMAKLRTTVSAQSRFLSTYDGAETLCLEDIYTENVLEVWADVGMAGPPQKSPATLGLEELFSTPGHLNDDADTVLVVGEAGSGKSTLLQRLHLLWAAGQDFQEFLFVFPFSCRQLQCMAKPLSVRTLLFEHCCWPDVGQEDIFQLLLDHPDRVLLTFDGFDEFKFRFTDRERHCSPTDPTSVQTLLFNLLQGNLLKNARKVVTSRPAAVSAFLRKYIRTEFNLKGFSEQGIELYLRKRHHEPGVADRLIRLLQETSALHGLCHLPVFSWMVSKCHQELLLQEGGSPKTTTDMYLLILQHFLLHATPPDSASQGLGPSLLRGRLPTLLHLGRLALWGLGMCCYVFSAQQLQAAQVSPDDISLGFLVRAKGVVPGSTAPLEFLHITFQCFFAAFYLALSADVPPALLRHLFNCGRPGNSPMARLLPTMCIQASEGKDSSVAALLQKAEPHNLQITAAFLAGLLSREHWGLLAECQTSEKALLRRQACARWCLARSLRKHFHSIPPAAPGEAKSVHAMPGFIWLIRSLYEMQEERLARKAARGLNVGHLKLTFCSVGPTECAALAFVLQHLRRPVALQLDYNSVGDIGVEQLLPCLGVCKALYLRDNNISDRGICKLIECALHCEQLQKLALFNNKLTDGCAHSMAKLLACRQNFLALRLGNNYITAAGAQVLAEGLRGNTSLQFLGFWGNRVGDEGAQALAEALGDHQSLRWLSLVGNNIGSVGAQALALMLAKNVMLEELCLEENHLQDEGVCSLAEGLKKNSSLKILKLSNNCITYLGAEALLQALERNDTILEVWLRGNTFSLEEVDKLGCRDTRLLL

O=C(Cn1c(CCNS(=O)(=O)c2ccccc2)nc2ccccc21)Nc1ccc2c(c1)CCC2
Non-Toxic: Activity (HEK293 [4]) | Activity (THP-1 [10]) | Activity (HEK293 [11])
active: Activity [6] | Activity [7] | Activity [8] | Activity [9] | Activity [12] | Activity [13] | Activity [14] | Activity (THP-1 [16])
5.23 µM: IC50 [5]
inactive: Activity (THP-1 [1]) | Activity (THP-1 [3]) | Activity (THP-1 [15])
28.2 µM: IC50 [2]
